# Test results published in PubChem BioAssay AID651931 (Vanderbilt Specialized Chemistry Center, 2012).
# The source made the active and inactive calls. No rule for the calls is given here.
# Molecular target: Muscarinic acetylcholine receptor M3 (Rattus norvegicus) (UniProt P08483)
# Test: rat M3 positive allosteric modulation check – CHO cells, calcium flux, selectivity assay for M5 PAM discovery project (AID 651931)
# Details: CHO-K1 rat M3, Fluo-4 calcium flux, ACh EC20; series mostly up to 30 µM
# How it was run: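 material = Fluo-4-loaded stable M3 CHO-K1 cells | also added = acetylcholine, EC20 | compound = 0.3% final DMSO | signal = Fluo-4 calcium flux | medium = HBSS, pH 7.4, plus 2.5 mM probenecid and 20 mM HEPES | read-out basis = % of maximal ACh response | incubation = dye load 45-60 min, 1.5 min compound, 50 s ACh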
# Sequence of Muscarinic acetylcholine receptor M3 (Rattus norvegicus) (P08483 whole entry, looked up): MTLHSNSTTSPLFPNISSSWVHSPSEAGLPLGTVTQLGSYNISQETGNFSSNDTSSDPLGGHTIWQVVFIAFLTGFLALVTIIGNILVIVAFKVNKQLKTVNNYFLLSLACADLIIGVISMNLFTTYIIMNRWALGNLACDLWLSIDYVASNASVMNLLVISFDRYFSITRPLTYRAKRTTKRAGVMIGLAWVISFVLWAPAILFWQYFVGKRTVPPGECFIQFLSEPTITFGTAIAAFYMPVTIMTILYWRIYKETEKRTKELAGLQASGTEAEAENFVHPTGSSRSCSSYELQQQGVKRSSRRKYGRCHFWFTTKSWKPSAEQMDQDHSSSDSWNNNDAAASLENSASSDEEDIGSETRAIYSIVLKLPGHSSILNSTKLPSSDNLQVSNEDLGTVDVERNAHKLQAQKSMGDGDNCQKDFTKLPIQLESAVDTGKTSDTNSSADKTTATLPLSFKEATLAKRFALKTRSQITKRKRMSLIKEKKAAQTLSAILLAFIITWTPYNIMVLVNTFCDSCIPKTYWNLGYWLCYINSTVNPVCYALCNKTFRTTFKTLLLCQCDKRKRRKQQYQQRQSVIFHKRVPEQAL
compound,measurement,value
O=C1C(=O)N(CCOc2ccccc2)c2ccc(OC(F)(F)F)cc21,outcome,inactive
